Source: ChEMBL document CHEMBL2417481, “Regioselective synthesis of 6-substituted-2-amino-5-bromo-4(3H)-pyrimidinones and evaluation of their antiviral activity” (Eur J Med Chem, 2013)

Assays:
Influenza B virus = test: Antiviral activity against Influenza B virus infected in MDCK cells assessed as reduction in virus-induced cytopathogenicity; format: functional, organism-based
Summary of the method: (§1)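 Confluent cell monolayers (Vero, HeLa, HEL or MDCK, as named in each line) were infected with 100 CCID50 of virus while exposed to a range of compound concentrations. Cytopathicity was scored once it was complete in untreated infected controls.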

Influenza A virus [1] = test: Antiviral activity against Influenza A virus […] infected in MDCK cells assessed as reduction in virus-induced cytopathogenicity; format: functional, organism-based; summary of the method: as §1
Punta Toro virus = test: Antiviral activity against Punta Toro virus infected in african green monkey Vero cells assessed as reduction in virus-induced cytopathogenicity; format: functional, organism-based; summary of the method: as §1
Coxsackievirus B4 [2] = test: Antiviral activity against Coxsackievirus B4 infected in african green monkey Vero cells assessed as reduction in virus-induced cytopathogenicity; format: functional, organism-based; settings: Enterovirus B; summary of the method: as §1
Sindbis virus = test: Antiviral activity against Sindbis virus infected in african green monkey Vero cells assessed as reduction in virus-induced cytopathogenicity; format: functional, organism-based; summary of the method: as §1
[3] = system: Mammalian orthoreovirus 1; test: Antiviral activity against Reovirus-1 infected in african green monkey Vero cells assessed as reduction in virus-induced cytopathogenicity; format: functional, organism-based; settings: Mammalian orthoreovirus 1, Vero
Summary of the method: (§2)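 Confluent Vero monolayers in 96-well plates were inoculated with 100 CCID50 of virus together with varying compound concentrations. Cytopathicity was scored once it was complete in untreated virus-infected control cultures.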

Human respirovirus 3 = test: Antiviral activity against Parainfluenza virus 3 infected in african green monkey Vero cells assessed as reduction in virus-induced cytopathogenicity; format: functional, organism-based; settings: Human respirovirus 3, Vero; summary of the method: as §2
[4] = system: Respiratory syncytial virus; test: Antiviral activity against Respiratory syncytial virus Long infected in human HeLa cells assessed as reduction in virus-induced cytopathogenicity; format: functional, organism-based; summary of the method: as §1
Coxsackievirus B4 [5] = test: Antiviral activity against Coxsackievirus B4 infected in human HeLa cells assessed as reduction in virus-induced cytopathogenicity; format: functional, organism-based; settings: Enterovirus B; summary of the method: as §1
Influenza A virus [6] = test: Antiviral activity against Influenza A virus H1N1 infected in MDCK cells assessed as reduction in virus-induced cytopathogenicity; format: functional, organism-based; summary of the method: as §1
[7] = system: Vesicular stomatitis virus; test: Antiviral activity against Vesicular stomatitis virus infected in human HeLa cells assessed as reduction in virus-induced cytopathogenicity; format: functional, organism-based; summary of the method: as §1
Human alphaherpesvirus 1 [8] = test: Antiviral activity against thymidine kinase negative […] Herpes simplex virus-1 KOS infected in human HEL cells assessed as reduction in virus-induced cytopathogenicity; format: functional, organism-based; settings: Human alphaherpesvirus 1, KOS; summary of the method: as §1
[9] = system: Vesicular stomatitis virus; test: Antiviral activity against Vesicular stomatitis virus infected in human HEL cells assessed as reduction in virus-induced cytopathogenicity; format: functional, organism-based; summary of the method: as §1
Human alphaherpesvirus 2 = test: Antiviral activity against Herpes simplex virus-2 G infected in human HEL cells assessed as reduction in virus-induced cytopathogenicity; format: functional, organism-based; settings: Human alphaherpesvirus 2, strain G; summary of the method: as §1
Human alphaherpesvirus 1 [10] = test: Antiviral activity against Herpes simplex virus-1 KOS infected in human HEL cells assessed as reduction in virus-induced cytopathogenicity; format: functional, organism-based; settings: Human alphaherpesvirus 1, KOS; summary of the method: as §1
Felid alphaherpesvirus 1 = test: Antiviral activity against Feline Herpes virus infected in cat CRFK cells assessed as inhibition of virus-induced cytopathic effect by MTS assay; format: functional, organism-based; settings: Felid alphaherpesvirus 1, CRFK
Feline coronavirus = test: Antiviral activity against Feline coronavirus infected in cat CRFK cells assessed as inhibition of virus-induced cytopathic effect by MTS assay; format: functional, organism-based; settings: Alphacoronavirus 1, CRFK
Human alphaherpesvirus 3 [11] = test: Antiviral activity against thymidine kinase negative Varicella-zoster virus 07-1 infected in human HEL cells assessed as reduction in the virus plaque formation; format: functional, organism-based; settings: Human alphaherpesvirus 3, 07-1, HEL
Summary of the method: (§3)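 Confluent HEL fibroblast cultures received 20 PFU of VZV together with varying compound concentrations. Plaque formation was read when it reached completion in untreated virus controls.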

Human alphaherpesvirus 3 [12] = test: Antiviral activity against thymidine kinase positive Varicella-zoster virus OKA infected in human HEL cells assessed as reduction in virus plaque formation; format: functional, cell-based, Human herpesvirus 3 strain Oka vaccine; settings: Human alphaherpesvirus 3, OKA; summary of the method: as §3
Cytomegalovirus [13] = test: Antiviral activity against Cytomegalovirus Davis infected in human HEL cells assessed as reduction in virus plaque formation; format: functional, organism-based; settings: Human betaherpesvirus 5, Davis
Summary of the method: (§4)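 Confluent HEL fibroblasts were inoculated with 100 PFU of CMV at graded compound concentrations. Plaques were counted once formation was complete in untreated infected controls.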

[14] = Cytotoxicity against MDCK cells assessed as morphological changes; format: cell-based, Canis lupus familiaris; settings: dog
[15] = Cytotoxicity against african green monkey Vero cells assessed as morphological changes; format: cell-based; settings: chlorocebus sabaeus
[16] = Cytotoxicity against human HeLa cells assessed as morphological changes; format: cell-based
[17] = Cytotoxicity against cat CRFK cells assessed as cell viability by MTS assay; format: cell-based, Felis catus
Cytomegalovirus [18] = test: Antiviral activity against Cytomegalovirus AD-169 infected in human HEL cells assessed as reduction in virus plaque formation; format: functional, organism-based; settings: Human betaherpesvirus 5, AD-169, HEL; summary of the method: as §4
[19] = Cytotoxicity against human HEL cells assessed as morphological changes; format: cell-based

SMILES | EC50 (Influenza B virus) [µM] | EC50 (Influenza A virus [1]) [µM] | EC50 (Punta Toro virus) [µM] | EC50 (Coxsackievirus B4 [2]) [µM] | EC50 (Sindbis virus) [µM] | EC50 [3] [µM] | EC50 (Human respirovirus 3) [µM] | EC50 [4] [µM] | EC50 (Coxsackievirus B4 [5]) [µM] | EC50 (Influenza A virus [6]) [µM] | EC50 [7] [µM] | EC50 (Human alphaherpesvirus 1 [8]) [µM] | EC50 [9] [µM] | EC50 (Human alphaherpesvirus 1 [10]) [µM] | EC50 (Cytomegalovirus [13]) [µM] | MCC [14] [µM] | MCC [15] [µM] | MCC [16] [µM] | EC50 (Cytomegalovirus [18]) [µM] | MCC [19] [µM] | also measured
CC(C)(O)Cc1nc(N)[nH]c(=O)c1Br | > 100 | > 100 | > 100 | > 100 | > 100 | > 100 | > 100 | > 100 | > 100 | > 100 | 45 | > 100 | > 100 | > 100 | > 100 | > 100 | > 100 | > 100 | 100 | > 100 | EC50 (Human alphaherpesvirus 2): > 100 µM; EC50 (Felid alphaherpesvirus 1): > 100 µM; EC50 (Feline coronavirus): > 100 µM; EC50 (Human alphaherpesvirus 3 [11]): 79.5 µM; EC50 (Human alphaherpesvirus 3 [12]): 100 µM; MCC [17]: > 100 µM
Nc1nc(CC(O)c2ccc(Cl)cc2)c(Br)c(=O)[nH]1 (configuration not stated) | > 100 | > 100 | > 100 | > 100 | > 100 | > 100 | > 100 | > 100 | > 100 | > 100 | 45 | > 100 | > 100 | > 100 | 100 | > 100 | > 100 | > 100 | 100 | > 100 | EC50 (Human alphaherpesvirus 2): > 100 µM; EC50 (Felid alphaherpesvirus 1): > 100 µM; EC50 (Feline coronavirus): > 100 µM; EC50 (Human alphaherpesvirus 3 [11]): 100 µM; EC50 (Human alphaherpesvirus 3 [12]): 100 µM; MCC [17]: > 100 µM
Nc1nc(CC(O)c2ccccc2C(F)(F)F)c(Br)c(=O)[nH]1 (configuration not stated) | > 100 | > 100 | > 100 | > 100 | > 100 | > 100 | > 100 | > 100 | > 100 | > 100 | > 100 | > 100 | > 100 | > 100 | > 100 | > 100 | > 100 | > 100 | > 100 | > 100 | EC50 (Human alphaherpesvirus 2): > 100 µM; EC50 (Felid alphaherpesvirus 1): > 100 µM; EC50 (Feline coronavirus): > 100 µM; EC50 (Human alphaherpesvirus 3 [11]): > 100 µM; EC50 (Human alphaherpesvirus 3 [12]): > 100 µM; MCC [17]: > 100 µM
Nc1ncnc2c1ncn2C[C@H](O)CO [(S)-DHPA] | – | – | > 250 | > 250 | > 250 | > 250 | > 250 | > 250 | > 250 | – | > 250 | – | – | – | – | – | > 250 | > 250 | – | – | –
Nc1nc2c(ncn2COCCO)c(=O)[nH]1 [ACYCLOVIR] | – | – | – | – | – | – | – | – | – | – | – | – | > 250 | – | – | – | – | – | – | > 250 | –
NC12CC3CC(CC(C3)C1)C2 [AMANTADINE] | > 200 | 0.8 | – | – | – | – | – | – | – | 140 | – | – | – | – | – | > 200 | – | – | – | – | –
O=c1[nH]c(=O)n([C@H]2C[C@H](O)[C@@H](CO)O2)cc1/C=C/Br [BRIVUDINE] | – | – | – | – | – | – | – | – | – | – | – | > 250 | > 250 | 0.4 | – | – | – | – | – | > 250 | EC50 (Human alphaherpesvirus 3 [11]): 33 µM; EC50 (Human alphaherpesvirus 3 [12]): 0.02 µM
Nc1ccn(C[C@@H](CO)OCP(=O)(O)O)c(=O)n1 [CIDOFOVIR] | – | – | – | – | – | – | – | – | – | – | – | – | > 250 | – | 0.51 | – | – | – | 3.1 | > 250 | –
Nc1nc2c(ncn2COC(CO)CO)c(=O)[nH]1 [GANCICLOVIR] | – | – | – | – | – | – | – | – | – | – | – | – | – | > 100 | 0.38 | – | – | > 100 | 3.1 | > 100 | EC50 (Human alphaherpesvirus 2): 0.9 µM; EC50 (Felid alphaherpesvirus 1): 0.9 µM; EC50 (Feline coronavirus): > 100 µM; MCC [17]: > 100 µM
NC(=O)c1ncn([C@@H]2O[C@H](CO)[C@@H](O)[C@H]2O)n1 [RIBAVIRIN] | 8.3 | 7.2 | 112 | > 250 | > 250 | > 250 | – | 5 | 22 | 9.6 | – | – | – | – | – | > 100 | > 250 | > 250 | – | – | –
CC(N)C12CC3CC(CC(C3)C1)C2 (configuration not stated) [RIMANTADINE] | > 200 | – | – | – | – | – | – | – | – | – | – | – | – | – | – | > 200 | – | – | – | – | –
